# Experimental data taken from ChEMBL document CHEMBL5058577, “EUbOPEN Chemogenomics Library 2 (Multiplex)” (2022).
# System: Fibroblast
# Assay: Multiplex assay against human fibroblast
# Format: toxicity, cell-based
# Outline: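 At seeding, live cells were stained with Hoechst33342, BioTracker Green Microtubule Cytoskeleton Dye, MitoTracker Red and Annexin V Alexa Fluor 680. After compound addition they were imaged on a CQ1 microscope at 37°C and 5% CO2, and CellPathfinder machine-learning gating sorted them into Hoechst high-intensity objects or normal cells, with normal cells further split into healthy, pyknosed or fragmented nuclei and pyknosed cells into mitotic or apoptotic. Tubulin, mitochondrial-mass and membrane-permeability phenotypes are given as per cents of cells with healthy nuclei.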
# [1] = 12 h, 1 µM, compound concentration 1 uM, replicate 1
# [2] = 12 h, 1 µM, compound concentration 1 uM, replicate 2
# [3] = 12 h, 10 µM, compound concentration 10 uM, replicate 1
# [4] = 12 h, 10 µM, compound concentration 10 uM, replicate 2
# [5] = 24 h, 1 µM, compound concentration 1 uM, replicate 1
# [6] = 24 h, 1 µM, compound concentration 1 uM, replicate 2
# [7] = 24 h, 10 µM, compound concentration 10 uM, replicate 1
# [8] = 24 h, 10 µM, compound concentration 10 uM, replicate 2
# [9] = 48 h, 1 µM, compound concentration 1 uM, replicate 1
# [10] = 48 h, 1 µM, compound concentration 1 uM, replicate 2
# [11] = 48 h, 10 µM, compound concentration 10 uM, replicate 1
# [12] = 48 h, 10 µM, compound concentration 10 uM, replicate 2
compound,measurement,setting,value
COc1ccc2c(c1OCc1ccccc1)C[C@@H](C(=O)O)N(C(=O)C(c1ccccc1)c1ccccc1)C2 [OLODANRIGAN],Population Apoptotic (%),[1],46%
same,Population Fragmented Nuclei (%),[1],17%
same,Population Healthy Nuclei (%),[1],63%
same,Population Hoechst High Intensity Objects (%),[1],7%
same,Population Membrane Permeable-Phenotype (%),[1],1%
same,Population Mitochondria Different-Phenotype (%),[1],2%
same,Population Mitotic Cells (%),[1],53%
same,Population Normal (%),[1],92%
same,Population Pyknosed Nuclei (%),[1],19%
same,Population Tubulin-Different-Phenotype (%),[1],29%
same,Total Cell Count,[1],157
same,Population Apoptotic (%),[2],38%
same,Population Fragmented Nuclei (%),[2],21%
same,Population Healthy Nuclei (%),[2],50%
same,Population Hoechst High Intensity Objects (%),[2],1%
same,Population Membrane Permeable-Phenotype (%),[2],9%
same,Population Mitochondria Different-Phenotype (%),[2],5%
same,Population Mitotic Cells (%),[2],61%
same,Population Normal (%),[2],98%
same,Population Pyknosed Nuclei (%),[2],27%
same,Population Tubulin-Different-Phenotype (%),[2],57%
same,Total Cell Count,[2],154
same,Population Apoptotic (%),[3],31%
same,Population Fragmented Nuclei (%),[3],11%
same,Population Healthy Nuclei (%),[3],65%
same,Population Hoechst High Intensity Objects (%),[3],0%
same,Population Membrane Permeable-Phenotype (%),[3],1%
same,Population Mitochondria Different-Phenotype (%),[3],7%
same,Population Mitotic Cells (%),[3],68%
same,Population Normal (%),[3],99%
same,Population Pyknosed Nuclei (%),[3],23%
same,Population Tubulin-Different-Phenotype (%),[3],28%
same,Total Cell Count,[3],140
same,Population Apoptotic (%),[4],34%
same,Population Fragmented Nuclei (%),[4],18%
same,Population Healthy Nuclei (%),[4],54%
same,Population Hoechst High Intensity Objects (%),[4],5%
same,Population Membrane Permeable-Phenotype (%),[4],6%
same,Population Mitotic Cells (%),[4],65%
same,Population Normal (%),[4],94%
same,Population Pyknosed Nuclei (%),[4],26%
same,Population Tubulin-Different-Phenotype (%),[4],46%
same,Total Cell Count,[4],162
same,Population Apoptotic (%),[5],65%
same,Population Fragmented Nuclei (%),[5],18%
same,Population Healthy Nuclei (%),[5],66%
same,Population Hoechst High Intensity Objects (%),[5],6%
same,Population Membrane Permeable-Phenotype (%),[5],0%
same,Population Mitochondria Different-Phenotype (%),[5],1%
same,Population Mitotic Cells (%),[5],34%
same,Population Normal (%),[5],93%
same,Population Pyknosed Nuclei (%),[5],15%
same,Population Tubulin-Different-Phenotype (%),[5],26%
same,Total Cell Count,[5],159
same,Population Apoptotic (%),[6],38%
same,Population Fragmented Nuclei (%),[6],21%
same,Population Healthy Nuclei (%),[6],53%
same,Population Hoechst High Intensity Objects (%),[6],2%
same,Population Membrane Permeable-Phenotype (%),[6],9%
same,Population Mitochondria Different-Phenotype (%),[6],7%
same,Population Mitotic Cells (%),[6],61%
same,Population Normal (%),[6],97%
same,Population Pyknosed Nuclei (%),[6],25%
same,Population Tubulin-Different-Phenotype (%),[6],46%
same,Total Cell Count,[6],146
same,Population Apoptotic (%),[7],53%
same,Population Fragmented Nuclei (%),[7],10%
same,Population Healthy Nuclei (%),[7],68%
same,Population Hoechst High Intensity Objects (%),[7],2%
same,Population Membrane Permeable-Phenotype (%),[7],1%
same,Population Mitochondria Different-Phenotype (%),[7],3%
same,Population Mitotic Cells (%),[7],46%
same,Population Normal (%),[7],97%
same,Population Pyknosed Nuclei (%),[7],21%
same,Population Tubulin-Different-Phenotype (%),[7],21%
same,Total Cell Count,[7],136
same,Population Apoptotic (%),[8],58%
same,Population Fragmented Nuclei (%),[8],17%
same,Population Healthy Nuclei (%),[8],62%
same,Population Hoechst High Intensity Objects (%),[8],3%
same,Population Membrane Permeable-Phenotype (%),[8],4%
same,Population Mitochondria Different-Phenotype (%),[8],4%
same,Population Mitotic Cells (%),[8],41%
same,Population Normal (%),[8],96%
same,Population Pyknosed Nuclei (%),[8],19%
same,Population Tubulin-Different-Phenotype (%),[8],50%
same,Total Cell Count,[8],153
same,Population Apoptotic (%),[9],42%
same,Population Fragmented Nuclei (%),[9],27%
same,Population Healthy Nuclei (%),[9],58%
same,Population Hoechst High Intensity Objects (%),[9],3%
same,Population Membrane Permeable-Phenotype (%),[9],0%
same,Population Mitochondria Different-Phenotype (%),[9],2%
same,Population Mitotic Cells (%),[9],57%
same,Population Normal (%),[9],96%
same,Population Pyknosed Nuclei (%),[9],14%
same,Population Tubulin-Different-Phenotype (%),[9],20%
same,Total Cell Count,[9],154
same,Population Apoptotic (%),[10],41%
same,Population Fragmented Nuclei (%),[10],31%
same,Population Healthy Nuclei (%),[10],52%
same,Population Hoechst High Intensity Objects (%),[10],1%
same,Population Membrane Permeable-Phenotype (%),[10],1%
same,Population Mitochondria Different-Phenotype (%),[10],4%
same,Population Mitotic Cells (%),[10],58%
same,Population Normal (%),[10],98%
same,Population Pyknosed Nuclei (%),[10],15%
same,Population Tubulin-Different-Phenotype (%),[10],40%
same,Total Cell Count,[10],156
same,Population Apoptotic (%),[11],57%
same,Population Fragmented Nuclei (%),[11],15%
same,Population Healthy Nuclei (%),[11],69%
same,Population Hoechst High Intensity Objects (%),[11],5%
same,Population Membrane Permeable-Phenotype (%),[11],1%
same,Population Mitochondria Different-Phenotype (%),[11],5%
same,Population Mitotic Cells (%),[11],42%
same,Population Normal (%),[11],94%
same,Population Pyknosed Nuclei (%),[11],15%
same,Population Tubulin-Different-Phenotype (%),[11],27%
same,Total Cell Count,[11],146
same,Population Apoptotic (%),[12],61%
same,Population Fragmented Nuclei (%),[12],29%
same,Population Healthy Nuclei (%),[12],58%
same,Population Hoechst High Intensity Objects (%),[12],7%
same,Population Membrane Permeable-Phenotype (%),[12],3%
same,Population Mitotic Cells (%),[12],38%
same,Population Normal (%),[12],92%
same,Population Pyknosed Nuclei (%),[12],12%
same,Population Tubulin-Different-Phenotype (%),[12],45%
same,Total Cell Count,[12],163
CCCCCCNC(=O)Nc1ccc(S(=O)(=O)Nc2ccc(CCNC[C@H](O)COc3ccc(O)cc3)cc2)cc1 [L-755507],Population Apoptotic (%),[1],40%
same,Population Fragmented Nuclei (%),[1],27%
same,Population Healthy Nuclei (%),[1],59%
same,Population Hoechst High Intensity Objects (%),[1],1%
same,Population Membrane Permeable-Phenotype (%),[1],3%
same,Population Mitochondria Different-Phenotype (%),[1],6%
same,Population Mitotic Cells (%),[1],60%
same,Population Normal (%),[1],98%
same,Population Pyknosed Nuclei (%),[1],12%
same,Population Tubulin-Different-Phenotype (%),[1],34%
same,Total Cell Count,[1],198
same,Population Apoptotic (%),[2],46%
same,Population Fragmented Nuclei (%),[2],21%
same,Population Hoechst High Intensity Objects (%),[2],3%
same,Population Mitochondria Different-Phenotype (%),[2],3%
same,Population Mitotic Cells (%),[2],53%
same,Population Normal (%),[2],96%
same,Population Pyknosed Nuclei (%),[2],19%
same,Population Tubulin-Different-Phenotype (%),[2],36%
same,Total Cell Count,[2],160
same,Population Apoptotic (%),[3],45%
same,Population Fragmented Nuclei (%),[3],17%
same,Population Healthy Nuclei (%),[3],72%
same,Population Hoechst High Intensity Objects (%),[3],5%
same,Population Membrane Permeable-Phenotype (%),[3],0%
same,Population Mitochondria Different-Phenotype (%),[3],10%
same,Population Mitotic Cells (%),[3],54%
same,Population Normal (%),[3],94%
same,Population Pyknosed Nuclei (%),[3],10%
same,Population Tubulin-Different-Phenotype (%),[3],47%
same,Total Cell Count,[3],218
same,Population Apoptotic (%),[4],42%
same,Population Fragmented Nuclei (%),[4],34%
same,Population Healthy Nuclei (%),[4],48%
same,Population Membrane Permeable-Phenotype (%),[4],1%
same,Population Mitochondria Different-Phenotype (%),[4],19%
same,Population Mitotic Cells (%),[4],57%
same,Population Pyknosed Nuclei (%),[4],17%
same,Population Tubulin-Different-Phenotype (%),[4],64%
same,Total Cell Count,[4],172
same,Population Apoptotic (%),[5],31%
same,Population Fragmented Nuclei (%),[5],26%
same,Population Healthy Nuclei (%),[5],63%
same,Population Hoechst High Intensity Objects (%),[5],1%
same,Population Membrane Permeable-Phenotype (%),[5],0%
same,Population Mitochondria Different-Phenotype (%),[5],3%
same,Population Mitotic Cells (%),[5],68%
same,Population Normal (%),[5],98%
same,Population Pyknosed Nuclei (%),[5],9%
same,Population Tubulin-Different-Phenotype (%),[5],27%
same,Total Cell Count,[5],196
same,Population Apoptotic (%),[6],39%
same,Population Healthy Nuclei (%),[6],59%
same,Population Hoechst High Intensity Objects (%),[6],2%
same,Population Membrane Permeable-Phenotype (%),[6],3%
same,Population Mitochondria Different-Phenotype (%),[6],12%
same,Population Mitotic Cells (%),[6],60%
same,Population Normal (%),[6],97%
same,Population Pyknosed Nuclei (%),[6],13%
same,Population Tubulin-Different-Phenotype (%),[6],44%
same,Total Cell Count,[6],176
same,Population Apoptotic (%),[7],72%
same,Population Fragmented Nuclei (%),[7],21%
same,Population Healthy Nuclei (%),[7],70%
same,Population Hoechst High Intensity Objects (%),[7],8%
same,Population Membrane Permeable-Phenotype (%),[7],0%
same,Population Mitochondria Different-Phenotype (%),[7],8%
same,Population Mitotic Cells (%),[7],27%
same,Population Normal (%),[7],91%
same,Population Pyknosed Nuclei (%),[7],8%
same,Population Tubulin-Different-Phenotype (%),[7],38%
same,Total Cell Count,[7],232
same,Population Apoptotic (%),[8],50%
same,Population Fragmented Nuclei (%),[8],38%
same,Population Healthy Nuclei (%),[8],51%
same,Population Hoechst High Intensity Objects (%),[8],4%
same,Population Membrane Permeable-Phenotype (%),[8],3%
same,Population Mitochondria Different-Phenotype (%),[8],19%
same,Population Mitotic Cells (%),[8],50%
same,Population Normal (%),[8],95%
same,Population Pyknosed Nuclei (%),[8],9%
same,Population Tubulin-Different-Phenotype (%),[8],65%
same,Total Cell Count,[8],168
same,Population Apoptotic (%),[9],62%
same,Population Fragmented Nuclei (%),[9],28%
same,Population Healthy Nuclei (%),[9],63%
same,Population Hoechst High Intensity Objects (%),[9],3%
same,Population Membrane Permeable-Phenotype (%),[9],0%
same,Population Mitochondria Different-Phenotype (%),[9],4%
same,Population Mitotic Cells (%),[9],37%
same,Population Normal (%),[9],96%
same,Population Pyknosed Nuclei (%),[9],8%
same,Population Tubulin-Different-Phenotype (%),[9],31%
same,Total Cell Count,[9],201
same,Population Apoptotic (%),[10],53%
same,Population Fragmented Nuclei (%),[10],33%
same,Population Healthy Nuclei (%),[10],58%
same,Population Hoechst High Intensity Objects (%),[10],4%
same,Population Membrane Permeable-Phenotype (%),[10],1%
same,Population Mitochondria Different-Phenotype (%),[10],6%
same,Population Mitotic Cells (%),[10],46%
same,Population Normal (%),[10],95%
same,Population Tubulin-Different-Phenotype (%),[10],33%
same,Total Cell Count,[10],170
same,Population Apoptotic (%),[11],79%
same,Population Fragmented Nuclei (%),[11],19%
same,Population Healthy Nuclei (%),[11],69%
same,Population Hoechst High Intensity Objects (%),[11],6%
same,Population Membrane Permeable-Phenotype (%),[11],1%
same,Population Mitochondria Different-Phenotype (%),[11],8%
same,Population Mitotic Cells (%),[11],20%
same,Population Normal (%),[11],93%
same,Population Pyknosed Nuclei (%),[11],10%
same,Population Tubulin-Different-Phenotype (%),[11],49%
same,Total Cell Count,[11],240
same,Population Apoptotic (%),[12],71%
same,Population Fragmented Nuclei (%),[12],42%
same,Population Healthy Nuclei (%),[12],53%
same,Population Hoechst High Intensity Objects (%),[12],3%
same,Population Membrane Permeable-Phenotype (%),[12],5%
same,Population Mitochondria Different-Phenotype (%),[12],11%
same,Population Mitotic Cells (%),[12],28%
same,Population Normal (%),[12],96%
same,Population Pyknosed Nuclei (%),[12],3%
same,Population Tubulin-Different-Phenotype (%),[12],55%
same,Total Cell Count,[12],184
